For experiment [1], the system named is MCF7. The experiment can be described thus: Reduction of glutathione synthesis in human MCF7 cells at 25 uM after 25 hrs. Type of experiment: functional. The arrangement: scale not given: the % may be the effect or the level left.
The next experiment concerns Escherichia coli. The experiment can be described thus: Inhibition of Escherichia coli thioredoxin upto 5 uM by insulin reduction method. Put shortly: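 25 nM E. coli TrxR plus 2 μM E. coli Trx were preincubated with ATO for 30 min in 50 mM Tris·HCl/1 mM EDTA pH 7.5 with 200 μM NADPH. Then 200 μM NADPH/160 μM insulin was added and A340 followed. Activity was taken as ΔA340/min over the initial 5 min.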

For experiment [2], the system named is MCF7. The experiment can be described thus: Inhibition of human MCF7 cell growth after 24 hrs by XTT assay. The class given is functional, cell-based. Put shortly: (§1)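 MCF-7 cells in RPMI 1640/10% FCS were seeded at 6 × 10^3 cells per well, grown overnight, then exposed to ATO for 24 or 48 h. Medium was replaced with XTT labeling mixture for 3 h and A492 of the formazan read as the measure of proliferation/viability.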
For orientation: Tetrazolium assays rely on reduction of a dye to a coloured formazan, in cell work by metabolically active cells.

For experiment [3], the system named is MCF7. The experiment can be described thus: Reduction of human MCF7 cell growth at 2.5 uM after 48 hrs by XTT assay. The class given is functional, cell-based. Put shortly: as §1
Experiment [4] deals with MCF7. The experiment can be described thus: Reduction of human MCF7 cell growth at 5.0 uM after 48 hrs by XTT assay. Type of experiment: functional, cell-based. Put shortly: as §1
The target in experiment [5] is T1, Thioredoxin reductase 1, cytoplasmic (Rattus norvegicus) (UniProt O89049).
T1 sequence (whole entry): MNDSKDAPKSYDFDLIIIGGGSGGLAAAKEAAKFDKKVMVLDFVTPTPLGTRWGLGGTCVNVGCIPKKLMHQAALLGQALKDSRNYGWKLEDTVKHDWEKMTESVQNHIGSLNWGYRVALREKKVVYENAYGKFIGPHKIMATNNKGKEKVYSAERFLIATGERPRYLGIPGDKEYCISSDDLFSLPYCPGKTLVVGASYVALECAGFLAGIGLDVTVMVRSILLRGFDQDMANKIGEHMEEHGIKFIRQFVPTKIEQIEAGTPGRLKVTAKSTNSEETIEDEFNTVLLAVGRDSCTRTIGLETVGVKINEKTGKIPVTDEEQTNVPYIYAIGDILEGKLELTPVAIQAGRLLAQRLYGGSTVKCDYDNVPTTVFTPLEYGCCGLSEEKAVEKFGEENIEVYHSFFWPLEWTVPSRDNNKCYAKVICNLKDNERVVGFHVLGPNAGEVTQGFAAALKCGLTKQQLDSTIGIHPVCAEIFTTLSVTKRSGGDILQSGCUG
As to the kind of experiment: Inhibition of NADPH-reduced rat recombinant TrxR1 at 0.1 uM attenuated in presence of 1 mM Glutathione after 30 minis. Put shortly:
(§2)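 NADPH-reduced rat TrxR (10 nM) with 2 μM human Trx, with or without 1 mM GSH, was incubated with ATO for 30 min in Tris/EDTA pH 7.5 containing 200 μM NADPH. Trx-system activity was read after adding 200 μM NADPH/160 μM insulin, as ΔA340/min over the initial 5 min.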

In experiment [6] the target is T1, Thioredoxin reductase 1, cytoplasmic (Rattus norvegicus). The experiment can be described thus: Inhibition of NADPH-reduced rat recombinant TrxR1 at 0.25 uM attenuated in presence of 1 mM Glutathione after 30 minis. Put shortly: as §2
Experiment [7] has the same target. The experiment can be described thus: Inhibition of NADPH-reduced rat recombinant TrxR1 at >0.5 uM attenuated in presence of 1 mM Glutathione after 30 minis. Put shortly:
as §2

For experiment [8] the target is unchanged. The experiment can be described thus: Inhibition of NADPH-reduced rat recombinant TrxR1 assessed as […] by DTNB reduction assay. An outline of the steps: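 Recombinant rat TrxR1 (50 nM), NADPH-reduced, was preincubated with ATO (0.05–5 μM) for 30 min in 50 mM Tris·HCl/1 mM EDTA pH 7.5 with 200 μM NADPH. Activity was then measured with 5 mM DTNB by following A412; the rate was the slope over the initial 2 min. Duplicate experiments; IC50 after 30-min incubation.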

Active and inactive are the calls of the source. The rule behind the calls is not given here.

In ChEMBL document CHEMBL1147045, “Targeting thioredoxin reductase is a basis for cancer therapy by arsenic trioxide” (2007) one finds Activity data, which are given here for two compounds.

In the experiment with MCF7 [1], `CCCCS(=N)(=O)CCC(N)C(=O)O` (centres undefined) [BUTHIONINE SULFOXIMINE] showed an Activity of 80%.

As for `O=[As][As+](=O)[O-]` (centres undefined), the outcome (with Escherichia coli; in the experiment with MCF7 [2]; in [7]; in [8]) was inactive. In addition, the result (in the experiment on MCF7 [3]; in the experiment on MCF7 [4]; in experiment [5]; in experiment [6]) was Active.
